Published values from different studies.
Lines come from different studies, so protocols differ.

SMILES | cell line | assay | conditions | quantity | result
COc1ccc(-c2ccc(-c3ccc(C(=N)N)nc3)s2)cc1Cl | TK-10 | cell growth or viability |  | GI50 | 1900 nM
S=C([S][Au-][P+](CCCCCC[P+]([Au-][S]C(=S)n1cccn1)(c1ccccc1)c1ccccc1)(c1ccccc1)c1ccccc1)n1cccn1 | TK-10 | cell growth or viability |  | GI50 | 11000 nM
COc1cc(/C=N/n2c(C)nc3ccc(C)cc3c2=O)ccc1OCc1ccccc1 | LoVo | cell growth or viability, LDH | 200 µg/mL, 24 h | viability | 76.5%
C=CC(=O)N1CCC[C@@H](n2nc(-c3ccc(Oc4ccccc4)cc3)c3c(N)ncnc32)C1 | U2932 | cell growth or viability | 48 h | GI50 | 5000 nM
Cc1ccc2c(c1)C(=NNc1nnc(Cc3ccccc3)c3ccccc13)C(=O)N2 | HT-29 | cell growth or viability | 30 µM | inhibition | 89.1%
Cc1c(-c2cccc(C(F)(F)F)c2)sc2[nH]c(=O)n([C@H](C)c3cccc4ccccc34)c(=O)c12 | NCI-H1650 | cell growth or viability, fluorescence | 10 µM | inhibition | > 80%
Cc1nc2ccc(Cl)cc2c(=O)n1NC(=O)CCl | LoVo | cell growth or viability, LDH | 200 µg/mL, 24 h | viability | 89.5%
Cc1ccc2c(c1)C(=NNc1nc3ccccc3n(C)c1=O)C(=O)N2 | HT-29 | cell growth or viability | 30 µM | inhibition | 47.6%
CC(C)(O)[C@H]1CC[C@H](Nc2ccc3ncc(-c4cccc(C(F)(F)F)c4)n3n2)CC1 | UMUC3 | colony formation |  | EC50 | 2200 nM
Cn1c(=O)c(NN=C2C(=O)Nc3ccccc32)nc2ccccc21 | HT-29 | cell growth or viability | 30 µM | inhibition | 73%
Cc1c(CN(C)C(=O)/C=C/c2cnc3c(c2)CC(CCN)C(=O)N3)oc2ccccc12 (centres unmarked) | IMR-90 | cell growth or viability, resazurin | 30 µM, 72 h | inhibition | 12%
COc1cc(/C=N/n2c(C)nc3ccc(Br)cc3c2=O)ccc1OCc1ccc(Cl)cc1 | LoVo | cell growth or viability, LDH | 200 µg/mL, 24 h | viability | 80%
C=CC(=O)Nc1cc(-n2c(=O)ccc3cnc4ccc(-c5ccc(NS(C)(=O)=O)cc5)cc4c32)ccc1C | U2932 | cell growth or viability | 48 h | GI50 | 2150 nM
CC[C@@H]1C=CC(=O)O[C@@H]1C[C@@H](O)[C@H](C)[C@H](O)[C@@H](C)Cc1ccc(F)cc1 | A2780 | cell growth or viability, MTT | 48 h | GI50 | 29.7 nM
